RGS4 act – RGS4 potentiation or activation; 0.92% of 310,000 active; HEK293 M3R/inducible RGS4, carbachol calcium flux Fluo4; active compounds read low; B-score at 10 µM; AID 463111;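 active = B-score of the integrated calcium signal more than 4 SD below the library mean, with starting fluorescence not abnormally high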;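 also: negative B-score means reduced calcium response which marks RGS4 activation or potentiation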
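Assay system: HEK293 FlpIn-TREx cells, stable M3R, doxycycline-inducible RGS4 / Probe or stimulus: carbachol, ECmax concentration / Times: overnight RGS4 induction, 30 min dye load 37 °C, 20 min compound RT / Signal: kinetic calcium fluorescence imaging with Fluo4-AM dye, 2 µM / Measure: Agonist-evoked peak-minus-minimum fluorescence over baseline, integrated ratio, B score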
RGS4 inh – human RGS4 inhibition; P49798; HEK293 M3R/RGS4 inducible, Fluo-4 calcium flux; active compounds read high; triggered by carbachol at its EC20; B-score at 10 µM; 0.45% of 310,000 active;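 active = B-score, a plate-corrected calcium signal, over three deviations above library mean, with baseline fluorescence within five deviations of library mean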;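 also: RGS4 expression induced by doxycycline in cells with stable M3 receptor; B-score is computed from the integrated fluorescence ratio over baseline after carbachol; higher B-score means a larger calcium signal and so more RGS4 inhibition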
MrgX1 agonist – activates human MrgX1 receptor signaling | Q96LB2 | MrgX1-HEK293 cells, Fluo-4 calcium fluorescence, agonist mode; active compounds read high | B-score at 10 µM | 0.44% of 310,000 active | AID 588627;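 active = calcium response B-score plate-corrected fluorescence ratio at least 3 library SD, with starting fluorescence B-score inside 5 SD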
Target sequence (Q96LB2 whole entry, looked up): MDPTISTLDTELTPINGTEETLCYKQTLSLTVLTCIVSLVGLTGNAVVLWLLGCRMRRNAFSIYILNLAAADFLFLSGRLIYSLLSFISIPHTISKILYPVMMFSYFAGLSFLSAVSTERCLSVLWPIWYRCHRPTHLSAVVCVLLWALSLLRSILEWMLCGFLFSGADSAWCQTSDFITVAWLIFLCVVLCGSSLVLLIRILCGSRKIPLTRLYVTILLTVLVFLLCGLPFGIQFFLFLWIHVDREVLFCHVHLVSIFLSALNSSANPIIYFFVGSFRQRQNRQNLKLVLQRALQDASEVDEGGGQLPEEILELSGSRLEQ
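Material: MrgX1-expressing HEK293 cells; input: 15,000 cells per well; doses: test compound given as first of three sequential additions; schedule: overnight plating before 1 h dye loading; technique: Fluo-4 NW calcium-flux fluorescence, kinetic read; evaluation: baseline-normalised fluorescence change ratio, B-scored; control set: plate-wise positive and negative controls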
MrgX1 antagonist – antagonists of human MrgX1 receptor; Q96LB2; MRGX1-HEK293 calcium flux, Fluo-4, BAM8-22 antagonism; active compounds read low; B-score at 10 µM; 1.3% of 310,000 active; AID 588676;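 active = calcium-response B-score plate-corrected more than 3 library SD below zero, starting fluorescence within 5 deviations, no agonist response on first addition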;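 also: peak minus trough fluorescence over baseline after final BAM8-22 challenge near maximal dose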
MrgX1 PAM – allosterically activates human MrgX1 receptor signaling; Q96LB2; MrgX1-HEK293, Fluo-4 calcium flux, FDSS; active compounds read high; B-score at 10 µM; 0.63% of 310,000 active; AID 588675;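 active = plate-corrected calcium response at least 3 library SD above typical, normal starting fluorescence, not activating the receptor alone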;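 also: compound read alongside a low EC10 to EC30 dose of BAM8-22 agonist; peak minus trough fluorescence over baseline measured at the second addition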
RGS4 activ val – RGS4 activation, validation assay; AID 602282; HEK293 M3R/RGS4 inducible, carbachol calcium flux Fluo4; inhibition, % at 10 µM; 89% of 1,100 active; shares compounds with RGS4 act;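 active = inhibition above 3 SD of the buffer control wells, cut at about 41% in these data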;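 also: signal is the integrated peak-minus-minimum Fluo4 fluorescence over baseline ratio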
M3R Ca counter – counter-screen for RGS4 activators: effect in non-induced cells. shares compounds with RGS4 act. HEK293 M3R non-induced RGS4, Fluo4 calcium flux; after carbachol challenge at its EC90. inhibition, % at 10 µM. 82% of 1,100 active. AID 602283;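 active = inhibition exceeding 3 SD of buffer-only control wells, cut at about 26% in these data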;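 also: percent drop in integrated peak-minus-baseline over baseline Fluo4 ratio after carbachol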
Starred values were filed as active, the others as inactive. An excerpt weighted towards active compounds, which were near 3.5% of everything screened.

`CC(C)CNC(=O)c1ccccc1N(Cc1ccccc1)S(C)(=O)=O` gave RGS4 act inactive, RGS4 inh inactive, MrgX1 agonist inactive, MrgX1 antagonist inactive and MrgX1 PAM inactive.
For O=C(Cc1ccccc1)N1CCC(c2ccccc2)C1 (configuration not stated) the results were RGS4 act inactive, RGS4 inh inactive, MrgX1 agonist inactive, MrgX1 antagonist inactive and MrgX1 PAM inactive.
Screening COc1ccc(N(C(=O)c2ccccc2)S(=O)(=O)c2cccs2)cc1 returned RGS4 act inactive, RGS4 inh inactive, MrgX1 agonist inactive, MrgX1 antagonist inactive and MrgX1 PAM inactive.
For COc1ccc(-c2csc3ncnc(N4CCN(S(=O)(=O)c5cccs5)CC4)c23)cc1 the results were RGS4 act -8.18*, RGS4 inh inactive, MrgX1 agonist inactive, MrgX1 antagonist inactive, MrgX1 PAM inactive, RGS4 activ val 42.5* and M3R Ca counter 83.8*.
CN1/C(=C\C(=O)Nc2ccc(F)cc2)C(C)(C)c2ccccc21 was read as RGS4 act -8.8*, RGS4 inh inactive, MrgX1 agonist inactive, MrgX1 antagonist inactive, MrgX1 PAM inactive, RGS4 activ val 50.5* and M3R Ca counter 25.8*.
For COC(=O)c1cc(OC)c(OC)c(OC)c1[N+](=O)[O-] the results were RGS4 act inactive, RGS4 inh inactive, MrgX1 agonist inactive, MrgX1 antagonist inactive and MrgX1 PAM inactive.
CCN(CC)CC#CCC(O)(c1ccccc1)c1ccccc1 was read as RGS4 act -7.69*, RGS4 inh inactive, MrgX1 agonist inactive, MrgX1 antagonist inactive, MrgX1 PAM inactive, RGS4 activ val 90.0* and M3R Ca counter 51.8*.
OCC1(Cc2ccccc2C(F)(F)F)CCN(Cc2ccc3c(c2)CCO3)CC1 was read as RGS4 act -10*, RGS4 inh inactive, MrgX1 agonist inactive, MrgX1 antagonist inactive, MrgX1 PAM inactive, RGS4 activ val 55.0* and M3R Ca counter 83.8*.
`NC(=Nc1ccccc1)NC(=O)c1nc(Cl)c(N)nc1N` gave RGS4 act inactive, RGS4 inh inactive, MrgX1 agonist inactive, MrgX1 antagonist inactive and MrgX1 PAM inactive.
COc1cccc(C(=O)Nc2nnc(-c3ccc(F)cc3)o2)c1 was read as RGS4 act inactive, RGS4 inh inactive, MrgX1 agonist inactive, MrgX1 antagonist inactive and MrgX1 PAM inactive.
COc1ccc(N2CCN(S(=O)(=O)CCNC(=O)/C=C/c3ccccc3)CC2)cc1 was read as RGS4 act inactive, RGS4 inh inactive, MrgX1 agonist inactive, MrgX1 antagonist inactive and MrgX1 PAM inactive.
CCCNC(=O)c1ccccc1NC(=O)c1ccc2c(c1)NC(=O)C(C)S2 (configuration not stated) was read as RGS4 act -7.82*, RGS4 inh inactive, MrgX1 agonist inactive, MrgX1 antagonist inactive, MrgX1 PAM inactive, RGS4 activ val 71.5* and M3R Ca counter 28.8*.
Screening CN1/C(=C\C(=O)Nc2ccc(Br)cc2)C(C)(C)c2ccccc21 returned RGS4 act -9.16*, RGS4 inh inactive, MrgX1 agonist inactive, MrgX1 antagonist inactive, MrgX1 PAM inactive, RGS4 activ val 92.0* and M3R Ca counter 96.3*.
CCCCCC(=O)N1CC2(CC(c3cccc(NC(=O)CC)c3)=NO2)C[C@H]1C(N)=O (some centres not stated) was read as RGS4 act inactive, RGS4 inh inactive, MrgX1 agonist inactive, MrgX1 antagonist inactive and MrgX1 PAM inactive.
Screening Cc1ccccc1N1CCN(C2CCCN(C(=O)c3ccccn3)C2)CC1 (configuration not stated) returned RGS4 act inactive, RGS4 inh inactive, MrgX1 agonist inactive, MrgX1 antagonist inactive and MrgX1 PAM inactive.

Screens from PubChem.
